{
  "source": "ChEMBL document CHEMBL4673249",
  "about": "“Anticancer Effects of Honokiol via Mitochondrial Dysfunction Are Strongly Enhanced by the Mitochondria-Targeting Carrier Berberine” (J Med Chem, 2020)",
  "key": {"HepG2 [1]": {"tested_on": "HepG2", "assay": "Induction of mitochondrial morphological changes in human HepG2 cells assessed as dilation of mitochondria at 3 uM measured after 12 hrs by MitoTracker red CMXRos by confocal microscopic method", "assay_type": "functional, cell-based", "outline": "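HepG2 cells stained with MitoTracker Red CMXRos; fluorescence and phase-contrast images taken by laser confocal microscopy.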"}, "HepG2 [2]": {"tested_on": "HepG2", "assay": "Induction of autophagy in human HepG2 cells assessed as effect on LC3-2 protein expression at 3 uM after 24 hrs by Western blot analysis", "assay_type": "functional, cell-based", "outline": "(§1)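 HepG2 cells lysed in RIPA on ice for 20 min; protein measured by BCA. Lysates run on 10% SDS-PAGE and transferred to PVDF. Membranes blocked in 5% nonfat milk/TBST for 2 h, incubated with primary antibodies overnight at 4 °C, then HRP secondary antibody; bands detected by ECL.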"}, "HepG2 [3]": {"tested_on": "HepG2", "assay": "Antiproliferative activity against human HepG2 cells assessed as reduction in cell viability after 48 hrs by MTT assay", "assay_type": "functional, cell-based", "details": "HepG2, 48 h", "outline": "(§2)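 Cell lines grown at 37 °C in 5% CO2: A2780, A549, HL7702 and PC3 in RPMI 1640; HT29 in McCoy's 5A; HepG2 and PANC-1 in DMEM; all media with 10% FBS and penicillin/streptomycin. Cells seeded and left overnight, then exposed to compound for 48 h. MTT (5 mg/mL solution) added for 4 h at 37 °C, formazan dissolved in DMSO, absorbance read at 570 nm. IC50 taken from viability; run in triplicate.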"}, "HepG2 [4]": {"tested_on": "HepG2", "assay": "Induction of apoptosis in human HepG2 cells assessed as increase in cleaved-PARP protein expression at 1 to 4 uM after 24 hrs by Western blot analysis", "assay_type": "functional, cell-based", "details": "dose 1-4 µM", "outline": "as §1"}, "HepG2 [5]": {"tested_on": "HepG2", "assay": "Induction of ROS generation in human HepG2 cells at 2 uM measured up to 24 hrs by DCFH-DA staining based flow cytometric analysis", "assay_type": "functional, cell-based", "details": "time hrs <=24", "outline": "(§3)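 HepG2 cells treated for the stated time, then loaded with 10 μM DCFH-DA in FBS-free medium for 30 min in the dark. Washed twice with PBS, trypsinized, pelleted at 1200 rpm for 5 min, resuspended in PBS and read by flow cytometry. Kit Rosup reagent served as positive agent.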"}, "HepG2 [6]": {"tested_on": "HepG2", "assay": "Antitumour activity against human HepG2 cells xenografted in AB zebrafish assessed as inhibition of cell growth at 0.8 to 2.4 uM after 48 hrs by cell tracker CM-Dil based laser confocal microscopic method", "assay_type": "functional", "details": "dose 0.8-2.4 µM", "outline": "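Wild-type AB zebrafish embryos raised at 28 °C in embryo medium (5.0 mM NaCl, 0.17 mM KCl, 0.4 mM CaCl2, 0.16 mM MgSO4). HepG2 cells labelled with CM-DiI, microinjected into 2-day-old larvae. At 4 h post-injection, larvae with the same injection spot were grouped (about 15–20 per group, three wells each). Exposed to 0.8, 1.6 or 2.4 μM in the water for 48 h; doxorubicin 1.0 μM as reference. Tumour fluorescence intensity measured by confocal microscopy.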"}, "HepG2 [7]": {"tested_on": "HepG2", "assay": "Induction of apoptosis in human HepG2 cells assessed as necrotic cells at 4 uM after 24 hrs in presence of z-VAD-fmk by annexin V/propidium iodide staining based flow cytometric analysis (reference value: 0.12%)", "assay_type": "functional"}, "HepG2 [8]": {"tested_on": "HepG2", "assay": "Induction of apoptosis in human HepG2 cells assessed as necrotic cells at 1 uM after 24 hrs by annexin V/propidium iodide staining based flow cytometric analysis (reference value: 0.11%)", "assay_type": "functional"}, "A2780 [9]": {"tested_on": "A2780", "assay": "Induction of morphological changes in human A2780 cells assessed as accumulation of cytoplasmic vacuoles at 4 uM after 24 hrs by optical microscopic method", "assay_type": "functional, cell-based"}, "PC-3": {"tested_on": "PC-3", "assay": "Antiproliferative activity against human PC-3 cells assessed as reduction in cell viability after 48 hrs by MTT assay", "assay_type": "functional, cell-based", "details": "PC-3, 48 h", "outline": "as §2"}, "HepG2 [10]": {"tested_on": "HepG2", "assay": "Induction of apoptosis in human HepG2 cells assessed as necrotic cells at 4 uM after 24 hrs by annexin V/propidium iodide staining based flow cytometric analysis (reference value: 0.11%)", "assay_type": "functional"}, "HepG2 [11]": {"tested_on": "HepG2", "assay": "Induction of mitochondrial dysfunction in human HepG2 cells assessed as increase in MPTP opening at 1 to 4 uM after 24 hrs by JC-1 staining based flow cytometric analysis", "assay_type": "functional, cell-based", "details": "dose 1-4 µM"}, "HepG2 [12]": {"tested_on": "HepG2", "assay": "Induction of apoptosis in human HepG2 cells assessed as late apoptotic cells at 4 uM after 24 hrs by annexin V/propidium iodide staining based flow cytometric analysis (reference value: 3.22%)", "assay_type": "functional"}, "HepG2 [13]": {"tested_on": "HepG2", "assay": "Induction of cell death in human HepG2 cells at 3 uM after 12 hrs in presence of Nec-1 by MTT assay", "assay_type": "functional, cell-based", "outline": "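HepG2 cells pretreated with Nec-1 (30 μM) for 2 h, then given 3 μM. Viability measured by MTT with absorbance read at 570 nm.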"}, "HepG2 [14]": {"tested_on": "HepG2", "assay": "Induction of autophagy in human HepG2 cells assessed as effect on P62 protein expression at 3 uM after 24 hrs by Western blot analysis", "assay_type": "functional, cell-based", "outline": "as §1"}, "HepG2 [15]": {"tested_on": "HepG2", "assay": "Induction of apoptosis in human HepG2 cells assessed as increase in cleaved-caspase 8 protein expression at 1 to 4 uM after 24 hrs by Western blot analysis", "assay_type": "functional, cell-based", "details": "dose 1-4 µM", "outline": "as §1"}, "HepG2 [16]": {"tested_on": "HepG2", "assay": "Induction of apoptosis in human HepG2 cells assessed as necrotic cells at 2 uM after 24 hrs by annexin V/propidium iodide staining based flow cytometric analysis (reference value: 0.11%)", "assay_type": "functional"}, "PANC-1": {"tested_on": "PANC-1", "assay": "Antiproliferative activity against human PANC1 cells assessed as reduction in cell viability after 48 hrs by MTT assay", "assay_type": "functional, cell-based", "details": "PANC-1, 48 h", "outline": "as §2"}, "HT-29": {"tested_on": "HT-29", "assay": "Induction of morphological changes in human HT29 cells assessed as accumulation of cytoplasmic vacuoles at 4 uM after 24 hrs by optical microscopic method", "assay_type": "functional, cell-based", "outline": "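Cells grown at 37 °C, 5% CO2 in media with 10% FBS and penicillin/streptomycin, then treated with compound. Cytoplasmic vacuoles judged by optical microscopy. Time course at 4 μM, or 10 h exposure across increasing concentrations.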"}, "HepG2 [17]": {"tested_on": "HepG2", "assay": "Induction of cell death in human HepG2 cells at 3 uM after 24 hrs in presence of 3-MA by MTT assay", "assay_type": "functional, cell-based", "outline": "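HepG2 cells given 3 μM for 24 h together with CQ (10 μM) or 3-MA (1 mM). Viability measured by MTT with absorbance read at 570 nm.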"}, "HepG2 [18]": {"tested_on": "HepG2", "assay": "Induction of ROS generation in human HepG2 cells after 24 hrs by DCFH-DA staining based flow cytometric analysis", "assay_type": "functional, cell-based", "outline": "as §3"}, "HepG2 [19]": {"tested_on": "HepG2", "assay": "Induction of apoptosis in human HepG2 cells assessed as early apoptotic cells at 1 uM after 24 hrs by annexin V/propidium iodide staining based flow cytometric analysis (reference value: 1.29%)", "assay_type": "functional"}, "HepG2 [20]": {"tested_on": "HepG2", "assay": "Induction of morphological changes in human HepG2 cells assessed as accumulation of vacuoles at 3 uM after 24 hrs in presence of 3-MA by microscopic method", "assay_type": "functional, cell-based", "outline": "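HepG2 cells given 3 μM compound for 24 h with chloroquine (10 μM) or 3-methyladenine (1 mM). Vacuolization and viability examined, viability by MTT.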"}, "HepG2 [21]": {"tested_on": "HepG2", "assay": "Potency index, ratio of HN IC50 to test compound IC50 for antiproliferative activity against human HepG2 cells", "assay_type": "functional", "outline": "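MTT assay after 48 h drug exposure. Cells seeded overnight, MTT (5 mg/mL stock) added for 4 h at 37 °C, formazan dissolved in DMSO, absorbance read at 570 nm. IC50 taken from viability, repeated in triplicate, and the IC50 ratio calculated.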"}, "A2780 [22]": {"tested_on": "A2780", "assay": "Antiproliferative activity against human A2780 cells assessed as reduction in cell viability after 48 hrs by MTT assay", "assay_type": "functional, cell-based", "details": "A2780, 48 h", "outline": "as §2"}},
  "note": "pIC50: −log10 of the molar value. Activity calls are given as the source filed them. The rule behind the calls is not given here.",
  "data": [
    {"smiles": "C=CCc1ccc(O)c(-c2ccc(OCCCCCc3c4[n+](cc5c(OC)c(OC)ccc35)CCc3cc5c(cc3-4)OCO5)c(CC=C)c2)c1.[I-]", "values": [
      {"measurement": "Activity", "setting": "HepG2 [1]", "value": "Active"},
      {"measurement": "Activity", "setting": "HepG2 [2]", "value": "inactive"},
      {"measurement": "pIC50", "setting": "HepG2 [3]", "value": 5.79},
      {"measurement": "Activity", "setting": "HepG2 [4]", "value": "Active"},
      {"measurement": "Activity", "setting": "HepG2 [5]", "value": "Active"},
      {"measurement": "growth inhibition (GI)", "setting": "HepG2 [6]", "value": "Active"},
      {"measurement": "Activity", "setting": "HepG2 [7]", "value": 0.57, "unit": "%"},
      {"measurement": "Activity", "setting": "HepG2 [8]", "value": 0.2, "unit": "%"},
      {"measurement": "Activity", "setting": "A2780 [9]", "value": "Active"},
      {"measurement": "pIC50", "setting": "PC-3", "value": 5.65},
      {"measurement": "Activity", "setting": "HepG2 [10]", "value": 0.41, "unit": "%"},
      {"measurement": "Activity", "setting": "HepG2 [11]", "value": "Active"},
      {"measurement": "Activity", "setting": "HepG2 [12]", "value": 17.6, "unit": "%"},
      {"measurement": "Activity", "setting": "HepG2 [13]", "value": "Active"},
      {"measurement": "Activity", "setting": "HepG2 [14]", "value": "inactive"},
      {"measurement": "Activity", "setting": "HepG2 [15]", "value": "Active"},
      {"measurement": "Activity", "setting": "HepG2 [16]", "value": 0.13, "unit": "%"},
      {"measurement": "pIC50", "setting": "PANC-1", "value": 5.48},
      {"measurement": "Activity", "setting": "HT-29", "value": "Active"},
      {"measurement": "Activity", "setting": "HepG2 [17]", "value": "Active"},
      {"measurement": "Activity", "setting": "HepG2 [18]", "value": "Dose-dependent effect"},
      {"measurement": "Activity", "setting": "HepG2 [19]", "value": 3.27, "unit": "%"},
      {"measurement": "Activity", "setting": "HepG2 [20]", "value": "Active"},
      {"measurement": "Ratio IC50", "setting": "HepG2 [21]", "value": 14.6},
      {"measurement": "pIC50", "setting": "A2780 [22]", "value": 5.65}
    ]}
  ]
}
